For data set [1], the system named is Pfa1 cells. As to the kind of experiment: Cell death elicited by ferroptosis-inducing agents. The format is cell-based, mouse. Conditions: for Induction of cell death through GSH depletion: Pfa1 cells; for Prevention of cell death elicited by FINs: erastin 2.5 μM, BSO 20 μM, RSL3 20 nM, DFO 10 μM, Fer1 0.1 μM, αToc 1 μM, Nec1 20 μM, Z-VAD-FMK 50 μM.
The test system of data set [2] is TAM-inducible Gpx4−/− cells (Pfa1). As to the kind of experiment: Rescue of cell death induced by TAM-inducible Gpx4 deletion in Pfa1 cells. Conditions: 1 μM TAM, viability 72 h after knockout induction. The format is cell-based, mouse.
For data set [3], the system named is Gpx4−/− cells. The experiment in a line: Lipid peroxidation in Gpx4−/− cells. The class given is cell-based, mouse. Conditions: 48 h after knockout induction; Liproxstatin-1 50 nM. The essentials: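 Gpx4 loss is induced in TAM-inducible Pfa1 cells grown in dishes in DMEM with 10% FBS. Test compound is present during induction. At 48 h after knockout induction, cells are washed, stained with BODIPY 581/591 C11 for 1 h, and probe oxidation is measured by flow cytometry.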

The subject of data set [4] is HepG2 cells. As to the kind of experiment: Cytotoxicity in HepG2 cells. Conditions: 72 h incubation. The format is cell-based. The essentials:
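Cells are incubated with increasing concentrations of the test compound for 72 h. Viability is then read with the AquaBluer live-cell indicator. TC50 is derived by curve fitting.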

Data set [5] has as its target hERG channel (Homo sapiens, UniProt Q12809). As to the kind of experiment: hERG patch clamp assay. The class given is cell-based. Conditions: read-out: hERG patch clamp assay IC50.
For data set [6], the target named is CYP450 2C9 (Homo sapiens, UniProt P11712). As to the kind of experiment: CYP450 inhibition 2C9. The class given is in vitro ADME. Conditions: read-out: CYP450 inhibition 2C9 IC50.
Chain of CYP450 2C9 (P11712 whole entry): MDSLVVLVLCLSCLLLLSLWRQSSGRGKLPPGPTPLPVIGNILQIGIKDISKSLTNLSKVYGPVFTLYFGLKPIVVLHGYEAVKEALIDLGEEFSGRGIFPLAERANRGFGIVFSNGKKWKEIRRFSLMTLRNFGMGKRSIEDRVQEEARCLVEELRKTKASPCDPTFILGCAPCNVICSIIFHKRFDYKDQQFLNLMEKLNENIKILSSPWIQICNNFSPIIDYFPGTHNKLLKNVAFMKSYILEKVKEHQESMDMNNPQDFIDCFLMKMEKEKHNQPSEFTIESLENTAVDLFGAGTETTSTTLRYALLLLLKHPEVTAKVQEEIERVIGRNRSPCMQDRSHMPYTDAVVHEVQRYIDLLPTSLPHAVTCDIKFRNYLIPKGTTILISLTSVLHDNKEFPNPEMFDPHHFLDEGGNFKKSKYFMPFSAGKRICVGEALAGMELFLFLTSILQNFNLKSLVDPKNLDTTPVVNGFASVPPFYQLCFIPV
For data set [7], the target named is CYP450 2D6 (Homo sapiens, UniProt P10635). The experiment in a line: CYP450 inhibition 2D6. The class given is in vitro ADME. Particulars: read-out: CYP450 inhibition 2D6 IC50.
Chain of CYP450 2D6 (P10635 whole entry): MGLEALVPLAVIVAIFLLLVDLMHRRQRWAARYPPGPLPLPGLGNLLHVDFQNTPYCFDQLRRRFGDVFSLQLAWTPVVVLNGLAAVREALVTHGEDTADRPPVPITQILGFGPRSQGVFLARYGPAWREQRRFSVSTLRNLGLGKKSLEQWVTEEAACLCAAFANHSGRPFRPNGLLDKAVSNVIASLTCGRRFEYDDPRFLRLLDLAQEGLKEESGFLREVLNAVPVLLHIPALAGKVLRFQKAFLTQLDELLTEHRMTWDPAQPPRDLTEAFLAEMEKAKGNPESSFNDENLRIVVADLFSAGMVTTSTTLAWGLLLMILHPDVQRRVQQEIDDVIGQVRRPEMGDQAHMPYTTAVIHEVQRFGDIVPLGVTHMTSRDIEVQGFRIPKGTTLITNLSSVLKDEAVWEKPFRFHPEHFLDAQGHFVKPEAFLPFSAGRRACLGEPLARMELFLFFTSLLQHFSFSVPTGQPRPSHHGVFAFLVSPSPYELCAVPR
For data set [8], the target named is CYP450 3A4 (Homo sapiens, UniProt P08684). As to the kind of experiment: CYP450 inhibition 3A4. The class given is in vitro ADME. Conditions: read-out: CYP450 inhibition 3A4 IC50.
Chain of CYP450 3A4 (P08684 whole entry): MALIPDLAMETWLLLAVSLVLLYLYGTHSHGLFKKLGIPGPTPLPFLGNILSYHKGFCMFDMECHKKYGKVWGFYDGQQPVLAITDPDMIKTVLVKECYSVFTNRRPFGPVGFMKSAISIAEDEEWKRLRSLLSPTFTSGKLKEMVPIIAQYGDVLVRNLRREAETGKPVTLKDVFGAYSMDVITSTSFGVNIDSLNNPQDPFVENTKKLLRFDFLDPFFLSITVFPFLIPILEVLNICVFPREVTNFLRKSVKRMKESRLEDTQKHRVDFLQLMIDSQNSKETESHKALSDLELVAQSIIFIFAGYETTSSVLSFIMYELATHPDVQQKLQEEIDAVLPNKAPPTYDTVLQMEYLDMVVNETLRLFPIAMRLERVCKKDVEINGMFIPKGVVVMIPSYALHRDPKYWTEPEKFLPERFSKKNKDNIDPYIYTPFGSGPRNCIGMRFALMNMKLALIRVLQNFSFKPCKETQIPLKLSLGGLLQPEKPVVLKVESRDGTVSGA
The test system of data set [9] is CYP450 1A. As to the kind of experiment: CYP450 inhibition 1A. The class given is in vitro ADME. Conditions: read-out: CYP450 inhibition 1A IC50.
Data set [10] addresses CYP450 2C19 (Homo sapiens, UniProt P33261). As to the kind of experiment: CYP450 inhibition 2C19. The class given is in vitro ADME. Conditions: read-out: CYP450 inhibition 2C19 IC50.
Data set [11] in a line: Mouse pharmacokinetics. The class given is in vivo.
In data set [12] the test system is L929 cells. The experiment in a line: TNFα/Z-VAD-FMK-induced necroptosis in L929 cells. Particulars: Liproxstatin-1 1 μM; TNFα 5 ng ml^−1 + Z-VAD-FMK 50 μM; 8 h. The class given is cell-based.
Data set [13] has as its system Pfa1 cells. As to the kind of experiment: Cell death induced by staurosporine and H2O2. The class given is cell-based, mouse. Particulars: Liproxstatin-1 200 nM; staurosporine 0.2 μM, H2O2 200 μM; 24 h. In outline:
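Gpx4-proficient (non-induced) Pfa1 mouse cells, kept in DMEM with 10% FBS. The test compound is given together with the death trigger: BSO 10 μM, erastin 1 μM or RSL3 0.5 μM, or staurosporine 0.2 μM or H2O2 200 μM. Viability is read 24 h after treatment. Mean ± s.d. of n = 3 wells; representative of at least four independent experiments.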

Data set [14] concerns primary human renal proximal tubule epithelial cells (HRPTEpiCs). The experiment in a line: Viability of HRPTEpiCs treated with RSL3. The format is cell-based. Particulars: 24 h. In outline:
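Primary human renal proximal tubule epithelial cells, cultured per supplier recommendations. Cells are exposed to RSL3 with or without test compound, and viability is read by AquaBluer 24 h after treatment. Mean ± s.d. of n = 3 wells; representative of three independent experiments.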

For data set [15], the system named is HRPTEpiCs. As to the kind of experiment: RSL3-induced lipid oxidation in HRPTEpiCs. The format is cell-based, human. Conditions: RSL3 0.2 μM; 24 h. The essentials:
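Primary human renal proximal tubule epithelial cells, cultured per supplier recommendations. Cells are treated with RSL3 (0.2 μM) with or without test compound. After 24 h, cells are stained with BODIPY 581/591 C11 for 1 h and lipid oxidation is measured by flow cytometry. Representative of four independent experiments.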

Data set [16] deals with CreERT2;Gpx4fl/fl mice. As to the kind of experiment: In vivo rescue of TAM-induced CreERT2. The arrangement: species or system mouse. Particulars: 10 mg kg^−1 i.p. daily. In outline:
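CreERT2;Gpx4fl/fl mice receive 0.5 mg TAM in Miglyol on days 1 and 3. From day 4, the test compound (10 mg kg−1) or vehicle (1% DMSO in PBS) is given i.p. once daily, with injections and scoring blinded. Survival is compared by log-rank/Gehan–Breslow–Wilcoxon tests (n = 12 vehicle, n = 13 treated; run twice). Kidney TUNEL+ cells are counted 9 days after TAM.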

The test system of data set [17] is C57BL/6J mice. As to the kind of experiment: Hepatic ischaemia/reperfusion injury model. The format is in vivo, mouse. Particulars: 90 min ischaemia, 24 h reperfusion. In outline:
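Male C57BL/6J mice, 8–10 weeks old, 22–24 g, randomised; operators blinded. Under xylazine/ketamine, an atraumatic clip is placed across the portal vein, hepatic artery and bile duct above the right lateral lobe branch. Reperfusion follows 90 min of ischaemia. At 24 h, serum ALT/AST is measured and necrotic area is scored (n = 17 and n = 5). Mean ± s.e.m.; one-way ANOVA with Dunnett's post-test.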

The test system of data set [18] is PZL cells (CreERT2;Gpx4fl/fl/Alox15−/−). The experiment in a line: Cell death on TAM-induced Gpx4 deficiency in PZL cells. The class given is cell-based, mouse.
In data set [19] the test system is Rip1−/− cells. The experiment in a line: FIN/RSL3-induced ferroptosis in Rip1−/− cells. Particulars: RSL3 1 μM; 6 h pre-treatment; viability at 24 h. The class given is cell-based.

The term IC50 denotes the point on the concentration scale where inhibition reaches its midpoint. In general, Vss refers to a proportionality between amount in the body and measured concentration, not a real space. The low end stands for confinement near the circulation, the high end for extensive tissue distribution. As usually defined, the Cmax is the maximum level reached in the sampled fluid or tissue. The Tmax is the time from dosing to the highest level.

Where “and” joins values, the source holds several entries; their conditions need not be identical. Identical values can stand only once.

Chain of CYP450 2C19 (P33261 whole entry): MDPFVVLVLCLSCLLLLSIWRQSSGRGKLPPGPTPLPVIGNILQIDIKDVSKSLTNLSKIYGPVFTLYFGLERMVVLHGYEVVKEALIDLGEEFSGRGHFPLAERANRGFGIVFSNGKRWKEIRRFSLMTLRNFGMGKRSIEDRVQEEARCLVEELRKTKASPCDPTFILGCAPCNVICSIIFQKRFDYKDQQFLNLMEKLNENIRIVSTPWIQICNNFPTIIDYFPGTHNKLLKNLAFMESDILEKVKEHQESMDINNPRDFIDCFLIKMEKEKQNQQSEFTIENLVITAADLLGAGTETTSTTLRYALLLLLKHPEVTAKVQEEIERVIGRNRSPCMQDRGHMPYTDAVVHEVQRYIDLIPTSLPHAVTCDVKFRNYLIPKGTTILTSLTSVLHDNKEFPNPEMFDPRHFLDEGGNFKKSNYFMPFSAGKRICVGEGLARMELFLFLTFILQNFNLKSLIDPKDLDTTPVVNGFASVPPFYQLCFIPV
Chain of hERG channel (Q12809 whole entry): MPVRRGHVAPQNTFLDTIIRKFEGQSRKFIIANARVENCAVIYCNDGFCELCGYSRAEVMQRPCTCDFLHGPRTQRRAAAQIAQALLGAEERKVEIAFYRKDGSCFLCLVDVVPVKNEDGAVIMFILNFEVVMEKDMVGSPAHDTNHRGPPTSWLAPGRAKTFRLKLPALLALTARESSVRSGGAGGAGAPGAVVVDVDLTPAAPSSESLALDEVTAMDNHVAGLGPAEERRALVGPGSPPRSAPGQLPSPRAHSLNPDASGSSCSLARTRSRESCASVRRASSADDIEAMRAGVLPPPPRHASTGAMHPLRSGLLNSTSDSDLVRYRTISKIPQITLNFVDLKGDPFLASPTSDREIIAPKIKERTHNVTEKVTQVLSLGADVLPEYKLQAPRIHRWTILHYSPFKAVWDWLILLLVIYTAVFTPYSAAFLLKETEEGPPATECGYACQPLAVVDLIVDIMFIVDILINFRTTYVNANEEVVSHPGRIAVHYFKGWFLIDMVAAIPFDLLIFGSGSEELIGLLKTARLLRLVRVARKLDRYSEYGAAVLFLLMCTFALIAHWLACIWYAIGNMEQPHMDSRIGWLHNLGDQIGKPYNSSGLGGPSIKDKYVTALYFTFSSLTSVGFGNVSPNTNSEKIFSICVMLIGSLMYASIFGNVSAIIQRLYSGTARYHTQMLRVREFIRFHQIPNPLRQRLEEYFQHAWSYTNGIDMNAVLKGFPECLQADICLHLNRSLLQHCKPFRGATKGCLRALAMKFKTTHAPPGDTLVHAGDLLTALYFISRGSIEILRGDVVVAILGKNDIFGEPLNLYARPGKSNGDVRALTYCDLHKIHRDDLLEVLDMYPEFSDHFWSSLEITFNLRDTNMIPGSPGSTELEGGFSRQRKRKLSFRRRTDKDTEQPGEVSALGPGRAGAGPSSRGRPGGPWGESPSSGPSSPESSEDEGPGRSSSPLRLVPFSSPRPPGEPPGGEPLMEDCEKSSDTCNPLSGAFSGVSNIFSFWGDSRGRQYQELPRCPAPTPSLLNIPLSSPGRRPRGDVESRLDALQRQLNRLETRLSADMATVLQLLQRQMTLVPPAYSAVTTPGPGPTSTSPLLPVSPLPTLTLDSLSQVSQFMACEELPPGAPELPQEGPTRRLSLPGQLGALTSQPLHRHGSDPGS

Regarding `CCCCS(=N)(=O)CCC(N)C(=O)O` [BSO, L-buthionine sulphoximine], the “Induction of cell death through GSH depletion” value in [1] is reported as “efficiently triggered rapid cell death”.

Consider `CC(=O)N(O)C/C=C/c1cccc(Oc2ccccc2)c1` [BWA4C], for which the “Rescue of cell death in response to Gpx4 deletion” value (“Rescue of cell death in response” below) in [2] is recorded as “prevented cell death”.

For `CC(=O)N(O)CCCCCNC(=O)CCC(=O)N(O)CCCCCNC(=O)CCC(=O)N(O)CCCCCN` [DFO, deferoxamine], the “Rescue of cell death in response” value in [2] is “cell death could also be inhibited”. The “Prevention of cell death elicited by FINs” value (from here on “Prevention … by FINs”) in data set [1] (24 h) was “can be prevented”. Moreover, the “Effect on lipid peroxidation (BODIPY 581/591 C11 oxidation)” value (“Effect on lipid peroxidation” for short) in [3] is reported as “could be ameliorated”.

With `CCOC(=O)c1ccc(NC2CCCCC2)c(N)c1` [Fer1, ferrostatin-1], the “Rescue of cell death in response” value in data set [2] is given as “rescued Gpx4^−/− cells from cell death”. The “Prevention … by FINs” value in data set [1] (24 h) was “can be prevented”. Further, the “Effect on lipid peroxidation” value in data set [3] is “could be ameliorated”.

As to `Clc1cccc(CN=C2Nc3ccccc3NC23CCNCC3)c1` [Liproxstatin-1], the “Cytotoxicity in HepG2 cells TC50” value in data set [4] amounted to 6 µM. Moreover, in data set [5], the half-maximal inhibitory concentration (IC50) was over 25 µM. Also, the IC50 in data set [6] was over 25 µM. In addition, the IC50 in data set [7] was determined as 4.1 µM. Moreover, the IC50 in data set [8] is over 25 µM. Further, in data set [9], the IC50 was over 25 µM. Besides, the IC50 in data set [10] is over 25 µM. In [11], this molecule came in with a Bioavailability of 52%. In addition, in data set [11] (i.v. 1 mg kg^−1), the C was 0.4 µg/mL; the “MRTINF (mean residence time extrapolated to infinity)” value is 4.9 h; the “Total Cl” value was 128 ml h^−1 and 66 ml min^−1 kg^−1; the V was 849 mL. In [11] (i.v. 1 mg kg^−1), this molecule had a Vss of 629 mL and a t1/2 of 4.6 h. In [11] (p.o. 5 mg kg^−1), the highest concentration (Cmax) was 80 ng/mL and the time to peak (Tmax) was 2 h. The “Rescue of cell death in response” value in data set [2] is listed as “inhibit ferroptosis in the low nanomolar range”. In data set [1] (Liproxstatin-1 200 nM, BSO 10 μM, erastin 1 μM, RSL3 0.5 μM, 24 h), the “Protection against FINs” value is on record as “protects against FINs”. Moreover, in data set [3], the “Effect on lipid peroxidation” value is reported as “completely prevents lipid peroxidation”. Also, the Effect on necroptosis entry in [12] is “does not prevent necroptosis”. In data set [13], the “Rescue of cell death induced by staurosporine and H2O2” value is listed as “fails to rescue cell death”. For the same molecule, the “Protection from RSL3-induced cell death” value in data set [14] (Liproxstatin-1 100 nM) is recorded as “able to protect”. The “Effect on RSL3-induced BODIPY 581/591 C11 oxidation” value in [15] is recorded as “could be blocked”. The molecule further showed a Median survival in data set [16] (vehicle-treated 11 days, P <0.0001) of 14 days. The “TUNEL+ cells in kidney compared with vehicle” value in data set [16] (day 9 after TAM treatment) is on record as “strongly reduced number of TUNEL+ cells”. Also, the “Tissue injury (AST/ALT, necrotic area)” value in data set [17] was “mitigated tissue injury”.

Regarding `CCCCCCCCCCCCCCCCOCC(COCC(F)(F)F)OP(=O)(O)OC` (stereo not drawn) [MJ33], the “Rescue of cell death in response” value in data set [2] is reported as “prevented cell death”.

Consider `CC(C)c1ccc2c(c1)c(SC(C)(C)C)c(CC(C)(C)C(=O)O)n2Cc1ccc(Cl)cc1` [MK886], for which the “Rescue of cell death in response” value in data set [2] is recorded as “prevented cell death”.

In the case of `CC(=O)N[C@@H](CS)C(=O)O` [NAC, N-acetylcysteine], the “Rescue of cell death of PZL cells on Gpx4 deficiency” value in data set [18] is “could not be rescued”.

In the case of `CN1C(=O)C(Cc2c[nH]c3ccccc23)NC1=S` (stereo not drawn) [Nec1, necrostatin-1], the “Rescue of cell death in response” value in [2] was “rescued Gpx4^−/− cells from cell death”. For the same molecule, in data set [1] (24 h), the “Prevention … by FINs” value is given as “can be prevented”. The “Prevention of ferroptosis in Rip1−/− cells” value in [19] is “ferroptosis could be prevented”.

As for `CN1C(=O)NC(Cc2c[nH]c3c(Cl)cccc23)C1=O` (stereo not drawn) [Nec1s], in [2], the “Rescue of cell death in response” value was “did not protect”.

`c1ccc2c(c1)SCc1c-2[nH]c2ccccc12` [PD146176]: the “Rescue of cell death in response” value in data set [2] is “prevented cell death”.

Regarding `COC(=O)c1ccc([C@@H]2c3[nH]c4ccccc4c3C[C@@H](C(=O)OC)N2C(=O)CCl)cc1` [RSL3, (1S, 3R)-RSL3, reference compound], the “Induction of cell death in HRPTEpiCs” value in data set [14] was “efficiently triggered cell death”.

`CCOc1ccccc1-n1c(C(C)N2CCN(C(=O)COc3ccc(Cl)cc3)CC2)nc2ccccc2c1=O` (stereo not drawn) [erastin]: in [1], the “Induction of cell death through GSH depletion” value is reported as “efficiently triggered rapid cell death”.

For `CC(c1cc2ccccc2s1)N(O)C(N)=O` (stereo not drawn) [zileuton], the “Rescue of cell death in response” value in [2] is listed as “prevented cell death”.

Take `Cc1c(C)c2c(c(C)c1O)CC[C@@](C)(CCC[C@H](C)CCC[C@H](C)CCCC(C)C)O2` [αToc, α-tocopherol]: the “Rescue of cell death in response” value in data set [2] is reported as “cell death could also be inhibited”. Further, in data set [1] (24 h), the “Prevention … by FINs” value is recorded as “can be prevented”. The “Rescue of cell death of PZL cells on Gpx4 deficiency” value in data set [18] was “rescued”.

(Values after article PMC4894846 (Nature cell biology, 2014).)
